PostGolgi ctrl: yeast control strain growth, post-Golgi counter-screen; efflux-deficient yeast background strain, growth absorbance A615, 16 h; inhibition, % at 10 µM; actives 5% (n = 98,000); AID 738
tolC growth inh: E. coli tolC mutant growth inhibition. actives 2.2% (n = 65,000). growth inhibition, % at 10 µM (by protocol). E. coli BW25113 tolC mutant growth, OD615;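 active means growth inhibition at or above a cutoff equal to the mean over every tested compound plus 3 SD, cut at about 60% in these data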;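 further: growth measured after 20 h incubation at 37 °C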
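Test system: tolC-deleted E. coli BW25113 | Medium: LB with kanamycin 50 µg/mL | Compound dosing: Single concentration, 10 µM final per compound | Schedule: 37 °C, 20 h exposure | Measured by: OD at 615 nm | Evaluation: Percent growth inhibition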
PostGolgi yeast: growth inhibition of a yeast mutant, post-Golgi transport screen. actives 0.9% (n = 98,000). AID 739. post-Golgi transport phenotypic cell assay. inhibition, % at 10 µM;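 further: yeast cells grown in 1536-well plates; yeast grown about 18 h at 30C before absorbance read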
HePTP inh: human HePTP phosphatase inhibition; inhibition, % at 20 µM; actives 0.64% (n = 110,000); recombinant HePTP phosphatase activity, OD absorbance; P35236; in the data active means inhibition above about 50%;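 further: plate controls were vehicle for no effect and reference inhibitor for full effect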
PLAP act: activators of human placental alkaline phosphatase | activation fold at 20 µM | AID 696 | purified PLAP enzyme, luminescent substrate read-out; active compounds read high | P05187 | actives 1.2% (n = 96,000); in the data active means activation fold above about 2
Target sequence (P05187 whole entry, looked up): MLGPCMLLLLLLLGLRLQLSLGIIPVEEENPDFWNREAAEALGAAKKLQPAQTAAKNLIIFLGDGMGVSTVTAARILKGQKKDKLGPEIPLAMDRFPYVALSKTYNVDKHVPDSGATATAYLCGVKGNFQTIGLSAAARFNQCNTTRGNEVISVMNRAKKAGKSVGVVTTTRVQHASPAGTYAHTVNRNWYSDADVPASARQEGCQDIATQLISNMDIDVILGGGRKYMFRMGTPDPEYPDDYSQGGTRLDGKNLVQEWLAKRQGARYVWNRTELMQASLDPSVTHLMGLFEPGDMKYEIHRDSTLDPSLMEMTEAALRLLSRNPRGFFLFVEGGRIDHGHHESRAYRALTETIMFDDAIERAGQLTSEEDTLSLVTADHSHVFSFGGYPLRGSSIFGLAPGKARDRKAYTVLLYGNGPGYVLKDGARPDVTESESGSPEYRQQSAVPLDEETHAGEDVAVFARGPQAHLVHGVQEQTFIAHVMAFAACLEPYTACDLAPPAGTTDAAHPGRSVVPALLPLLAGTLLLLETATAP
E coli WT exp: E. coli BW25113 growth inhibition, expanded screen | OD600 absorbance | growth inhibition, % at 100 µM | actives 0.15% (n = 98,000);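 active means growth inhibition above about 50% at one test dose, limit read from the data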;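 further: growth measured after 20 h incubation at 37 °C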
The depositor's hits bear a star; . = no result shown. A selection: hits, their analogues and other compounds. The true share with any hit is near 5.4%. Unless noted, no stated cut-off is given here; in the data, active means inhibition above about 30%; inactive means the rest.

SMILES	PostGolgi ctrl	tolC growth inh	PostGolgi yeast	HePTP inh	PLAP act	E coli WT exp
O=C(Nc1nc2c(s1)CCCC2)Oc1ccccc1	-9	10	-7	8	1.1	-8
O=C(CN1CCC(NC(=O)Nc2ccccc2-c2ccccc2)CC1)NCc1ccco1	-4	4	-3	7	2.2*	7
COc1cc(=O)n(C)c2ccccc12	7	.	5	.	1	-3
CNC(=S)NCC12CC3CC(CC(C3)C1)C2	.	.	.	-3	.	.
N#Cc1c(-c2ccc(Cl)cc2Cl)nc2n(c1=O)CCS2	32*	15	-5	3	1.5	6
O=C(c1ccco1)N1CCN(CC(=O)N2c3ccccc3CCc3ccccc32)CC1	-2	8	-5	7	1.7	-2
CCc1cc(C)cc(OCCOc2ccccc2/C=N/n2cnnc2)c1	.	.	.	4	.	.
CCOC(=O)c1c(NC(=O)c2ccncc2)sc(C(C)=O)c1C	.	.	.	105*	.	.
CC(=O)NCCn1c(SCc2ccccc2F)nc2ccccc2c1=O	5	21	0	8	1.1	-4
COc1cc(/C=C2/SC(=S)NC2=O)c([N+](=O)[O-])cc1OC	.	.	.	-5	.	.
Cc1ccc(S(=O)(=O)N2CCN(C(=O)CCC(=O)OCC(=O)Nc3cccc(C#N)c3)CC2)cc1	32*	-8	2	-8	1.5	-8
C=CCN1C(=O)/C(=C\c2ccc(-c3ccc(Br)cc3)o2)C(=O)NC1=S	.	.	.	100*	.	.
CC(C)Cc1cc(C(=O)Nc2sc3c(c2C#N)CCC3)no1	1	.	-10	.	0.8	-4
N#CC1=C2Sc3ccccc3N2CCCC1=O	1	-17	-2	6	0.9	4
COc1ccc(N(CC(=O)Nc2cccc(OC)c2)S(=O)(=O)c2c(C)nn(C)c2C)cc1	5	-15	-4	9	1.3	1
O=C(Nc1ccccc1F)c1ccc(CSc2ccc(Cl)cc2)cc1	.	.	.	2	.	.
CCOc1ccc(N(CC(=O)NC(C)(C)C)S(=O)(=O)c2c(C)noc2C)cc1	11	15	-1	6	1.3	1
O=C1NC(=O)N(c2ccccc2)C(=O)C1C(c1ccccc1)c1ccccc1 (stereo unspecified)	.	.	.	3	.	.
O=C(NC12CC3CC(CC(C3)C1)C2)C12CC3CC(C1)CC(n1cnc(Cl)n1)(C3)C2	45*	.	-5	.	1	-9
CCOc1cc(-c2cc(-c3ccc(C)o3)nc(N)c2C#N)ccc1O	26	.	11	.	0.9	-1
CCOC(=O)N1CCN(S(=O)(=O)c2ccc(C)cc2)C1c1ccc(OC)cc1 (stereo unspecified)	26	21	-9	9	1.4	-4
COCCn1nnnc1C(c1ccccc1OC)N1CCN(c2ccccc2)CC1 (stereo unspecified)	3	5	-2	-8	1.3	-8
Cn1c2c(c(=O)n(C)c1=O)C(C(F)(F)F)(C(F)(F)F)N=C(c1ccc(Cl)cc1)N2	68*	.	47*	.	1.1	0
COc1cccc(NC(=O)C(=O)N/N=C/c2cc(OC)ccc2OC)c1	.	.	.	-7	.	.
CCc1c(C)nc2cc(-c3ccc(OC)c(OC)c3)nn2c1NCC1CC1	22	.	12	.	2*	-12
SMILES	PostGolgi ctrl	tolC growth inh	PostGolgi yeast	HePTP inh	PLAP act	E coli WT exp
COC(=O)/C=C(\C)NC(=O)c1ccc(F)cc1	-5	.	-9	.	1.1	7
Cc1ccc(-c2nn(-c3ccccc3)c3[nH]c(=O)c(CNCCN(C)C)cc23)cc1	.	45	.	-8	2.7*	.
CSc1ccc(/C=N\NC(=O)C2COc3cc4ccccc4cc3O2)cc1 (stereo unspecified)	.	.	.	-5	.	.
CCOC1(c2ccccc2)c2ccccc2Oc2ccccc21	.	.	.	-4	.	.
CCCNC(=O)c1ccccc1NC(=O)c1ccc(CSc2ccccc2)cc1	80*	.	12	.	1.1	-3
Cc1cccc(NC(=O)N(Cc2nc3ccccc3c(=O)[nH]2)C2CCCC2)c1	-6	37	14	10	1.2	3
N#Cc1nc(-c2ccccc2Cl)oc1NCc1ccco1	31*	41	-2	11	0.9	15
Cc1nc(NC(=O)c2ccccc2)sc1-c1csc(NCc2ccccc2)n1	15	.	67*	.	1.4	-31
Cc1ccc(C)n1-c1ccc(Cl)cc1C(=O)O	.	.	.	102*	.	.
Cc1cccc(C2OC3(C(=O)c4ccccc4C3=O)C(c3ccc(Br)cc3)C23C(=O)c2ccccc2C3=O)c1 (stereo unspecified)	.	.	.	2	.	.
COc1ccc(CCn2nnnc2C(CC(C)C)N2CCN(c3ncccn3)CC2)cc1OC (stereo unspecified)	-3	-1	-10	6	1.4	-4
Oc1c(C(c2cccs2)N2CCOCC2)sc2ncnn12 (stereo unspecified)	-3	-4	-1	0	0.9	3
C=CCNC(=O)c1onc(CSc2ccc(C(C)C)cc2)c1C(=O)O	33*	.	-4	.	1.3	-13
CCOC(=O)C1=C(CSc2nc3ccccc3s2)NC(=O)NC1c1cc(C)ccc1C (stereo unspecified)	37*	.	12	.	1	-15
CCCn1nnc(NC(=O)COc2ccc(C3CCCCC3)cc2)n1	9	100*	3	3	1	2
CCOc1ccccc1C(=O)Nc1cc(Cl)ccc1O	87*	100*	9	0	1.2	-16
CC(COc1ccccc1)NC(C)C(O)c1ccc(O)cc1 (stereo unspecified)	.	4	.	-3	.	.
Cc1noc(C)c1C(=O)Nc1sc(C)c(-c2ccccc2)c1C#N	28	97*	6	-7	1.4	-4
Cn1c(=O)oc2cc(S(=O)(=O)NCc3ccncc3)ccc21	0	-17	0	7	1	-4
Cc1n[nH]c(=S)n1/N=C/c1ccc(-c2ccccc2[N+](=O)[O-])o1	18	.	-3	.	2*	-1
CCNS(=O)(=O)c1cc(Br)ccc1OC	10	-5	-6	4	1.1	4
O=S(=O)(c1ccc(Cl)cc1)N1CCC(O)(c2cccnc2)CC1	20	.	2	.	1.5	3
N/C(Cc1ccc(Cl)cc1)=N\OC(=O)c1ccccc1	45*	.	-1	.	0.9	1
O=C(/C=C/c1ccccc1)CC(O)(c1ccccc1)C(F)(F)C(F)F (stereo unspecified)	66*	.	8	.	0.5	-1
CC(C)(C)n1nnnc1C(c1cccs1)N(Cc1ccccc1)Cc1cccnc1 (stereo unspecified)	28	80*	13	7	1.3	-9
COc1ccc(C)cc1NC(=O)C(=O)NNC(=O)c1ccco1	12	.	1	.	2.5*	1
CC(C)CNc1nc(Oc2ccc(=O)n(C)n2)nc(N2CCOCC2)n1	3	-1	32*	5	1.2	-1
COc1cc2nc(SCc3ccc(Cl)cc3Cl)n(Cc3cccs3)c(=N)c2cc1OC	6	.	-4	.	1.2	-7

Compound activity as filed in PubChem BioAssay.
